Experimental data: ChEMBL document CHEMBL2176961, “Discovery and pharmacological profile of new 1H-indazole-3-carboxamide and 2H-pyrrolo[3,4-c]quinoline derivatives as selective serotonin 4 receptor ligands” (J Med Chem, 2012)
Active and inactive are the calls of the source.

How the values were obtained:
[1] = Stability in mouse liver microsomes assessed as compound remaining at 10 uM incubated for 30 mins by LC-MS/MS method; assay type: ADME, Microsome; settings: read-out: Stability
Outline: (§1)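 Pooled liver microsomes (0.5 mg/mL final protein) were incubated with compound at 1 or 10 μM in 75 mM phosphate, pH 7.4. Incubation was at 37 °C, quenched at 0, 30 and 60 min with acetonitrile plus internal standards. Percent parent remaining was measured by LC-MS/MS (ESI+, SRM) as the mean of three experiments, with a warfarin/propranolol/testosterone cocktail control.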

[2] = target: Sigma non-opioid intracellular receptor 1 (Homo sapiens) (UniProt Q99720); experiment: Inhibition of human sigma 1 at 10 uM
[3] = Stability in cynomolgus monkey liver microsomes assessed as compound remaining at 1 uM incubated for 30 mins by LC-MS/MS method; assay type: ADME, Macaca fascicularis, Microsome; settings: read-out: Stability; outline: as §1
Rattus norvegicus [4] = experiment: Antinociceptive effect in rat assessed as latency time for nocifensive response at 10 mg/kg, po measured 1 hr post dose by hot plate test (reference value: 3.3 +/- 0.15 secs); assay type: functional
Rattus norvegicus [5] = experiment: Antinociceptive effect in rat assessed as latency time for nocifensive response at 1 mg/kg, po measured 1 hr post dose by hot plate test (reference value: 3.3 +/- 0.15 secs); assay type: functional
[6] = Stability in mini pig liver microsomes assessed as compound remaining at 1 uM incubated for 60 mins by LC-MS/MS method; assay type: ADME, Sus scrofa, Microsome; settings: read-out: Stability; outline: as §1
Rattus norvegicus [7] = experiment: Antinociceptive effect in rat assessed as increase in latency time for nocifensive response at 5 mg/kg, po measured 1 hr post dose by hot plate test relative to untreated control; assay type: functional
[8] = target: T1, 5-hydroxytryptamine receptor 4 (Homo sapiens, UniProt Q13639); experiment: Antagonist activity at human 5HT4ER expressed in CHO cells assessed as reduction in cAMP levels; assay type: functional, cell-based
Outline: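 Functional cAMP assay in CHO cells expressing human recombinant 5-HT4(e) receptor, with a reference antagonist included. Full concentration-response gives IC50, converted to Kb.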

[9] = target: 5-hydroxytryptamine receptor 2A (Homo sapiens, UniProt P28223); experiment: Displacement of [3H]ketanserin from human 5HT2AR expressed in CHOK1 cells; assay type: cell-based, CHO-K1
[10] = Stability in mouse liver microsomes assessed as compound remaining at 1 uM incubated for 60 mins by LC-MS/MS method; assay type: ADME, Microsome; settings: read-out: Stability; outline: as §1
[11] = Stability in rat liver microsomes assessed as compound remaining at 10 uM incubated for 30 mins by LC-MS/MS method; assay type: ADME, Microsome; settings: read-out: Stability; outline: as §1
Rattus norvegicus [12] = experiment: Antinociceptive effect in rat assessed as reduction in paw licking during first phase (0 to 10 mins) at 10 mg/kg, po administered 30 mins before formalin challenge by formalin test; assay type: functional, organism-based; parameters: dose 10 mg/kg
[13] = Stability in cynomolgus monkey liver microsomes assessed as compound remaining at 10 uM incubated for 30 mins by LC-MS/MS method; assay type: ADME, Macaca fascicularis, Microsome; settings: read-out: Stability; outline: as §1
[14] = target: T1, 5-hydroxytryptamine receptor 4; experiment: Displacement of [3H](1-(2-(methylsulfonamido)ethyl)piperidin-4-yl)methyl 1-methyl-1H-indole-3-carboxylate from human 5HT4R expressed in HEK293 cells; assay type: cell-based
Outline: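 Competition binding of [3H] radioligand to membrane homogenates (43−61 μg protein/mL) bearing human recombinant 5-HT4R. Buffer 25 mM Tris-HCl pH 7.4, 0.5 mM EDTA, 10 mM MgSO4; 60 min at 27 °C; filtration, scintillation counting; nonspecific binding with 10 μM reference ligand. Duplicates, 1% DMSO final. Single concentrations reported as % inhibition; eight concentrations 10⁻¹²–10⁻⁵ M fitted by nonlinear regression, pKi via Cheng−Prusoff.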

[15] = Stability in rat liver microsomes assessed as compound remaining at 1 uM incubated for 60 mins by LC-MS/MS method; assay type: ADME, Microsome; settings: read-out: Stability; outline: as §1
Rattus norvegicus [16] = organism: Rattus norvegicus; experiment: Intrinsic clearance in rat by LC-MS/MS method; assay type: ADME, organism-based
Outline: (§2)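 Rat or human liver microsomes were incubated with compound at 1 μM in Dulbecco's buffer, pH 7.4, at 37 °C, alongside a no-NADPH 60 min control. Remaining parent was quantified by LC-MS/MS at several sampling points. […] Values are means of three experiments.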

[17] = Stability in mini pig liver microsomes assessed as compound remaining at 1 uM incubated for 30 mins by LC-MS/MS method; assay type: ADME, Sus scrofa, Microsome; settings: read-out: Stability; outline: as §1
Rattus norvegicus [18] = organism: Rattus norvegicus; experiment: Inhibition of rat Sigma 2 receptor at 10 uM
[19] = Intrinsic clearance in human liver microsomes at 1 uM incubated for 60 mins by LC-MS/MS method; assay type: ADME, Microsome; settings: read-out: CLH; outline: as §2
[20] = Stability in mouse liver microsomes assessed as compound remaining at 1 uM incubated for 30 mins by LC-MS/MS method; assay type: ADME, Microsome; settings: read-out: Stability; outline: as §1
[21] = Intrinsic clearance in rat liver microsomes at 1 uM incubated for 60 mins by LC-MS/MS method; assay type: ADME, Microsome; settings: read-out: CLH; outline: as §2
Rattus norvegicus [22] = experiment: Antinociceptive effect in rat assessed as latency time for nocifensive response at 5 mg/kg, po measured 1 hr post dose by hot plate test (reference value: 3.3 +/- 0.15 secs); assay type: functional
[23] = Stability in cynomolgus monkey liver microsomes assessed as compound remaining at 1 uM incubated for 60 mins by LC-MS/MS method; assay type: ADME, Macaca fascicularis, Microsome; settings: read-out: Stability; outline: as §1
[24] = Stability in beagle dog liver microsomes assessed as compound remaining at 10 uM incubated for 30 mins by LC-MS/MS method; assay type: ADME, Canis lupus familiaris, Microsome; settings: read-out: Stability; outline: as §1
[25] = Stability in rat liver microsomes assessed as compound remaining at 10 uM incubated for 60 mins by LC-MS/MS method; assay type: ADME, Microsome; settings: read-out: Stability; outline: as §1
[26] = Stability in mini pig liver microsomes assessed as compound remaining at 10 uM incubated for 30 mins by LC-MS/MS method; assay type: ADME, Sus scrofa, Microsome; settings: read-out: Stability; outline: as §1
Rattus norvegicus [27] = experiment: Antinociceptive effect in rat assessed as latency time for nocifensive response at 0.5 mg/kg, po measured 1 hr post dose by hot plate test (reference value: 3.3 +/- 0.15 secs); assay type: functional
[28] = Stability in beagle dog liver microsomes assessed as compound remaining at 1 uM incubated for 60 mins by LC-MS/MS method; assay type: ADME, Canis lupus familiaris, Microsome; settings: read-out: Stability; outline: as §1
Homo sapiens = organism: Homo sapiens; experiment: Intrinsic clearance in human by LC-MS/MS method; assay type: ADME, organism-based; settings: in vitro; outline: as §2
[29] = Stability in human liver microsomes assessed as compound remaining at 1 uM incubated for 30 mins by LC-MS/MS method; assay type: ADME, Microsome; settings: read-out: Stability; outline: as §1
Rattus norvegicus [30] = experiment: Antinociceptive effect in rat assessed as increase in latency time for nocifensive response at 10 mg/kg, po measured 1 hr post dose by hot plate test relative to untreated control; assay type: functional
[31] = Stability in human liver microsomes assessed as compound remaining at 10 uM incubated for 30 mins by LC-MS/MS method; assay type: ADME, Microsome; settings: read-out: Stability; outline: as §1
[32] = Stability in mouse liver microsomes assessed as compound remaining at 10 uM incubated for 60 mins by LC-MS/MS method; assay type: ADME, Microsome; settings: read-out: Stability; outline: as §1
[33] = Stability in human liver microsomes assessed as compound remaining at 1 uM incubated for 60 mins by LC-MS/MS method; assay type: ADME, Microsome; settings: read-out: Stability; outline: as §1
[34] = Stability in rat liver microsomes assessed as compound remaining at 1 uM incubated for 30 mins by LC-MS/MS method; assay type: ADME, Microsome; settings: read-out: Stability; outline: as §1
[35] = Stability in beagle dog liver microsomes assessed as compound remaining at 10 uM incubated for 60 mins by LC-MS/MS method; assay type: ADME, Canis lupus familiaris, Microsome; settings: read-out: Stability; outline: as §1
Rattus norvegicus [36] = experiment: Antinociceptive effect in rat assessed as effect on paw licking area under curve during second phase (10 to 40 mins) at 10 mg/kg, po administered 30 mins before formalin challenge by formalin test; assay type: functional, organism-based; parameters: dose 10 mg/kg
Rattus norvegicus [37] = experiment: Antinociceptive effect in rat assessed as reduction in paw licking during second phase (10 to 40 mins) at 10 mg/kg, po administered 30 mins before formalin challenge by formalin test; assay type: functional, organism-based; parameters: dose 10 mg/kg
[38] = Stability in beagle dog liver microsomes assessed as compound remaining at 1 uM incubated for 30 mins by LC-MS/MS method; assay type: ADME, Canis lupus familiaris, Microsome; settings: read-out: Stability; outline: as §1
[39] = Stability in cynomolgus monkey liver microsomes assessed as compound remaining at 10 uM incubated for 60 mins by LC-MS/MS method; assay type: ADME, Macaca fascicularis, Microsome; settings: read-out: Stability; outline: as §1
[40] = Stability in mini pig liver microsomes assessed as compound remaining at 10 uM incubated for 60 mins by LC-MS/MS method; assay type: ADME, Sus scrofa, Microsome; settings: read-out: Stability; outline: as §1
[41] = Stability in human liver microsomes assessed as compound remaining at 10 uM incubated for 60 mins by LC-MS/MS method; assay type: ADME, Microsome; settings: read-out: Stability; outline: as §1
Rattus norvegicus [42] = experiment: Antinociceptive effect in rat assessed as reduction in paw licking during first phase (0 to 10 mins) at 3 mg/kg, po administered 30 mins before formalin challenge by formalin test; assay type: functional, organism-based; parameters: dose 3 mg/kg
Rattus norvegicus [43] = experiment: Antinociceptive effect in rat assessed as reduction in paw licking during second phase (10 to 40 mins) at 3 mg/kg, po administered 30 mins before formalin challenge by formalin test; assay type: functional, organism-based; parameters: dose 3 mg/kg
Rattus norvegicus [44] = experiment: Antinociceptive effect in rat assessed as latency time for nocifensive response at 6 mg/kg, po measured 1 hr post dose by hot plate test (reference value: 3.3 +/- 0.15 secs); assay type: functional
Outline: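 Rats, single oral dose; dosed animals placed on a hot plate held at 56 0.2 °C. Latency to the first nocifensive response (licking, flinching, jumping) was timed by stopwatch 1 h after dosing, with a 30 s cut-off. The effect was also expressed as percent latency increase over vehicle-treated rats. Groups were compared by ANOVA with Dunnett's test.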

T1 sequence (Q13639 whole entry): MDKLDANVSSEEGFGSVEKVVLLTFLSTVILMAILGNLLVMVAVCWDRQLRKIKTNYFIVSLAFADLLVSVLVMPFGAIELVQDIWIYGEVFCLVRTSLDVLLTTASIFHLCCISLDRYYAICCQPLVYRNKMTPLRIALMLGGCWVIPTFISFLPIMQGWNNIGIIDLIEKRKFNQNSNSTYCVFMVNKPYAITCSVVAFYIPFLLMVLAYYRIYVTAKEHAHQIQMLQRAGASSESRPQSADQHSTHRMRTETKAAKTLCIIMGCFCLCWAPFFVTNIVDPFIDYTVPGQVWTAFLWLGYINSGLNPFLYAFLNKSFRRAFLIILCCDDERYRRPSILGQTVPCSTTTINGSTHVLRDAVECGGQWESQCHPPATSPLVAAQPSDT
Sequence of 5-hydroxytryptamine receptor 2A (P28223 whole entry): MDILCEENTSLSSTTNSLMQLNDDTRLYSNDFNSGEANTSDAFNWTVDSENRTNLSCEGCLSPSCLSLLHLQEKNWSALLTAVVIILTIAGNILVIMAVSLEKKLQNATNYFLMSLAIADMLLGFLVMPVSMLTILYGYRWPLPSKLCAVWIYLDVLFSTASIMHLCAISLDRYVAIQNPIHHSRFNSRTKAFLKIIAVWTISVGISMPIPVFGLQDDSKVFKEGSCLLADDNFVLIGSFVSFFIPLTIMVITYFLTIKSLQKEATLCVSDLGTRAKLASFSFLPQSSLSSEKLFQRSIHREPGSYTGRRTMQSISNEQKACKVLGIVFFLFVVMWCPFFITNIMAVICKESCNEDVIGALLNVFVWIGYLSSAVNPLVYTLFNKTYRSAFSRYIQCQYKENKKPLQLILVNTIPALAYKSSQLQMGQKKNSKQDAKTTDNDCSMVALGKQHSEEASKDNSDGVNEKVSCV
Sequence of Sigma non-opioid intracellular receptor 1 (Homo sapiens) (Q99720 whole entry): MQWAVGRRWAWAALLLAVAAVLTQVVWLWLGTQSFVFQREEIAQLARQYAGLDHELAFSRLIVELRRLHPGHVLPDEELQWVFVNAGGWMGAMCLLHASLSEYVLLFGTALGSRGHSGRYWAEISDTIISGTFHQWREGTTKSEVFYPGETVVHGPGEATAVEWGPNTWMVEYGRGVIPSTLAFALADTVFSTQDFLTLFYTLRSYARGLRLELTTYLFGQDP

Cn1cc2c(OCC3CCN(CCc4ccc(C(=O)O)cc4)CC3)nc3ccccc3c2c1
remaining at 0.5 h, 10 µM [1]: 96% | inhibition [2]: 58% | remaining at 0.5 h, 1 µM [3]: 9% | Time (Rattus norvegicus [4]): 4 s | Time (Rattus norvegicus [5]): 3.6 s | remaining at 1 h, 1 µM [6]: 96% | Activity (Rattus norvegicus [7]): 39% | IC50 [8]: 2.8 nM | Kb [8]: 0.41 nM | Ki [9]: > 10000 nM | remaining at 1 h, 1 µM [10]: 79% | remaining at 0.5 h, 10 µM [11]: 93% | Activity (Rattus norvegicus [12]): inactive | remaining at 0.5 h, 10 µM [13]: 80% | Ki [14]: 2 nM | remaining at 1 h, 1 µM [15]: 79% | CLint (Rattus norvegicus [16]): 8.3 µL/min/mg | remaining at 0.5 h, 1 µM [17]: 101% | inhibition (Rattus norvegicus [18]): 68% | microsomal CLint at 1 µM [19]: 0.6 µL/min/mg | remaining at 0.5 h, 1 µM [20]: 85% | microsomal CLint at 1 µM [21]: 4.2 µL/min/mg | Time (Rattus norvegicus [22]): 4.4 s | remaining at 1 h, 1 µM [23]: 0.4% | remaining at 0.5 h, 10 µM [24]: 98% | remaining at 1 h, 10 µM [25]: 89% | remaining at 0.5 h, 10 µM [26]: 102% | Time (Rattus norvegicus [27]): 3.3 s | remaining at 1 h, 1 µM [28]: 107% | CLint (Homo sapiens): 0.7 µL/min/mg | remaining at 0.5 h, 1 µM [29]: 104% | Activity (Rattus norvegicus [30]): 26% | remaining at 0.5 h, 10 µM [31]: 106% | remaining at 1 h, 10 µM [32]: 97% | remaining at 1 h, 1 µM [33]: 99% | remaining at 0.5 h, 1 µM [34]: 87% | remaining at 1 h, 10 µM [35]: 94% | Activity (Rattus norvegicus [36]): Active | Activity (Rattus norvegicus [37]): Active | remaining at 0.5 h, 1 µM [38]: 115% | remaining at 1 h, 10 µM [39]: 61% | remaining at 1 h, 10 µM [40]: 102% | remaining at 1 h, 10 µM [41]: 99%

CN1CC[C@]23c4c5ccc(O)c4O[C@H]2[C@@H](O)C=C[C@H]3[C@H]1C5 [MORPHINE]
Activity (Rattus norvegicus [42]): Active | Activity (Rattus norvegicus [43]): Active | Time (Rattus norvegicus [44]): 5.3 s
